Activity calls are given as the source filed them. No cut-off for these calls is given here. Bounds are passed on as bounds.

We go through eleven compounds from ChEMBL document CHEMBL1144038, “Fluorinated methylenecyclopropane analogues of nucleosides. Synthesis and antiviral activity of (Z)- and (E)-9-{[(2-fluoromethyl-2-hydroxymethyl)-cyclopropylidene]methyl}adenine and -guanine” (Bioorg Med Chem, 2008).

A short description of data set [1]: Cytotoxicity against human akata cells by DNA hybridization assay. The class given is cell-based. A digest of the protocol: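 Latently infected Akata cells grown in RPMI 1640 with 10% fetal bovine serum, L-glutamine, penicillin and gentamicin at 37 °C in humidified 5% CO2.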
Data set [2] can be described thus: Selectivity index, ratio of CC50 for human akata cells to EC50 for Epstein-Barr virus. The class given is functional.
Data set [3] relates to Human gammaherpesvirus 4. As to the kind of experiment: Antiviral activity against Epstein-Barr virus infected in human akata cells. It is filed as functional, organism-based. To be noted: human gammaherpesvirus 4, Akata. Summed up: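 Akata cells kept in RPMI 1640 with 10% fetal bovine serum, L-glutamine, penicillin and gentamicin at 37 °C, 5% CO2. Lytic infection induced in latently infected cells with F(ab')2 goat anti-human IgG. Total DNA purified; EBV genome copies quantified by real-time TaqMan PCR (900 nM primers, 200 nM probe).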

Data set [4] in a line: Cytotoxicity against HFF cells. The class given is cell-based. To be noted: human.
Data set [5] deals with Human betaherpesvirus 5. As to the kind of experiment: Antiviral activity against Human cytomegalovirus Towne infected in HFF cells by plaque reduction assay. It is filed as functional, organism-based. To be noted: Human betaherpesvirus 5, Towne.
For another data set, the system named is Hepatitis C virus. The experiment in a line: Antiviral activity against Hepatitis C virus infected in human Huh7 AVA5 cells by replicon assay. It is filed as functional, organism-based, Hepacivirus hominis. To be noted: Huh-7. Summed up:
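HCV subgenomic CON1 genotype 1b replicon line AVA5 (Huh7), sub-confluent cultures. Compound added daily in fresh medium for 3 days. Assessed 24 h after last dose: intracellular HCV RNA by blot hybridization for EC50; cytotoxicity (CC50) by neutral red dye uptake.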
In general terms: Replicon systems follow genome replication, usually without infectious particles.

A short description of data set [6]: Cytotoxicity against human Huh7 AVA5 cells. It is filed as cell-based, Huh-7. A digest of the protocol: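 AVA5 replicon cells (Huh7 carrying subgenomic CON1 HCV, genotype 1b) kept as sub-confluent cultures. Compound given daily in fresh medium for 3 days. Viability was read by neutral red dye uptake 24 h after the last dose.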
Data set [7] has as its system Human betaherpesvirus 5. The experiment in a line: Antiviral activity against Human cytomegalovirus AD169 infected in HFF cells by plaque reduction assay. The class given is functional, organism-based.
Data set [8] has as its system Human gammaherpesvirus 4. As to the kind of experiment: Antiviral activity against Epstein-Barr virus infected in human daudi cells by viral capsid immunofluorescence ELISA. The class given is functional, organism-based. The following applies: human gammaherpesvirus 4, Daudi.
A short description of data set [9]: Selectivity index, ratio of CC50 for human Daudi cells to EC50 for Epstein-Barr virus. It is filed as functional.
The nature of data set [10]: Cytotoxicity against human Daudi cells by DNA hybridization assay. The class given is cell-based.
Data set [11] relates to Human gammaherpesvirus 4. The experiment in a line: Antiviral activity against Epstein-Barr virus infected in human daudi cells by DNA hybridization assay. The class given is functional, organism-based. The following applies: human gammaherpesvirus 4, Daudi.
The subject of data set [12] is Human gammaherpesvirus 4. As to the kind of experiment: Antiviral activity against Epstein-Barr virus infected in human H1 cells by DNA hybridization assay. It is filed as functional, organism-based. To be noted: human gammaherpesvirus 4, H1.

As usually defined, the CC50 is the concentration at which the toxic effect on the cells reaches its halfway point. A high value points to better tolerance by the cells. `Nc1nc2c(ncn2/C=C2/CC2(CO)CO)c(=O)[nH]1` [FILOCICLOVIR]: the CC50 in data set [1] was greater than 100 µM. In addition, the Selectivity index in data set [2] was greater than 40.

As usually defined, the EC50 is the concentration at which the effect is half-maximal. A lower EC50 goes with higher potency in that assay. In the data set with Human gammaherpesvirus 4 [3], `Nc1nc2c(ncn2/C=C2/CC2(CO)CF)c(=O)[nH]1` (stereo not drawn) displayed an EC50 of 7.5 µM. In addition, the CC50 in data set [1] is 59.7 µM.

Consider `Nc1nc2c(ncn2COCCO)c(=O)[nH]1` [ACYCLOVIR], for which a half-maximal effect in the data set on Human gammaherpesvirus 4 [3] (EC50) was put at 1.7 µM. In other words, the single-digit micromolar range.

With `Nc1ncnc2c1ncn2/C=C1/CC1(CO)CF` (stereo not drawn), the CC50 is greater than 100 µM in data set [4], 11 µM in [6] and 55.7 µM in data set [1]. For the same compound, the EC50 with Human betaherpesvirus 5 [5] is 46 µM; in the data set on Hepatitis C virus it was 6.5 µM; with Human gammaherpesvirus 4 [3], 0.5 µM. In addition, the result in the data set on Human betaherpesvirus 5 [7] was inactive.

As for `Nc1ncnc2c1ncn2/C=C1\CC1(F)CO` (stereo not drawn), the EC50 with Human gammaherpesvirus 4 [8] is 2300 nM; with Human gammaherpesvirus 4 [11], 167 µM; in the data set with Human gammaherpesvirus 4 [12], 3.6 µM. Besides, the Selectivity index in data set [9] is reported as greater than 1.25. In data set [10], this compound registered a CC50 greater than 209 µM.

On to `Nc1ncnc2c1ncn2/C=C1\CC1(CO)CF` (stereo not drawn), for which the EC50 in the data set on Human gammaherpesvirus 4 [3] was determined as 3.4 µM. In addition, half-maximal cytotoxicity in data set [1] (CC50) was put at 53.6 µM.

On to `Nc1nc2c(ncn2/C=C2\CC2(CO)CF)c(=O)[nH]1` (stereo not drawn), for which the EC50 with Human gammaherpesvirus 4 [3] amounted to 3.2 µM. The CC50 in data set [1] was found to be 64.1 µM.

For `Nc1ncnc2c1ncn2/C=C1/CC1(F)CO` (stereo not drawn), the Selectivity index in data set [9] is recorded as greater than 31.3. In [10], this compound registered a CC50 greater than 213 µM. The EC50 with Human gammaherpesvirus 4 [11] turned out to be 6.8 µM.

In the case of `Nc1nc2c(ncn2COC(CO)CO)c(=O)[nH]1` [GANCICLOVIR], in [4], the CC50 was greater than 100 µM. Further, the EC50 in the data set on Human betaherpesvirus 5 [5] worked out at 2.5 µM.

For the compound `Nc1nc2c(ncn2/C=C2\CC2(F)CO)c(=O)[nH]1` (stereo not drawn), the EC50 was less than 320 nM in the data set with Human gammaherpesvirus 4 [8] and 29.1 µM with Human gammaherpesvirus 4 [11]. Besides, the Selectivity index in data set [9] is listed as greater than 6.8. In [10], the CC50 was greater than 199 µM.

Take `Nc1nc2c(ncn2/C=C2/CC2(F)CO)c(=O)[nH]1` (stereo not drawn): the Selectivity index in [9] is given as greater than 24.9. This compound had a CC50 in data set [10] greater than 199 µM. The EC50 with Human gammaherpesvirus 4 [11] was found to be 8 µM.
